Experimental data taken from ChEMBL document CHEMBL5058577, “EUbOPEN Chemogenomics Library 2 (Multiplex)” (2022).

System: U2OS
Test: Multiplex assay against U2OS
Type: toxicity, cell-based
Conditions: human
In short: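 Values for tubulin, mitochondrial-mass and membrane-permeability phenotypes are per cents of cells with healthy nuclei. These cells were identified by CellPathfinder machine-learning gating of live cells that had been stained at seeding with Hoechst33342, BioTracker Green Microtubule Cytoskeleton Dye, MitoTracker Red and Annexin V Alexa Fluor 680 and imaged on a CQ1 microscope at 37°C and 5% CO2 after compound addition. The gating first set Hoechst high-intensity objects apart from normal cells, then split normal cells into healthy, pyknosed or fragmented nuclei, and pyknosed cells into mitotic or apoptotic.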

[1] = 12 h, 1 µM, compound concentration 1 uM, replicate 1
[2] = 12 h, 1 µM, compound concentration 1 uM, replicate 2
[3] = 12 h, 10 µM, compound concentration 10 uM, replicate 1
[4] = 12 h, 10 µM, compound concentration 10 uM, replicate 2
[5] = 24 h, 1 µM, compound concentration 1 uM, replicate 1
[6] = 24 h, 1 µM, compound concentration 1 uM, replicate 2
[7] = 24 h, 10 µM, compound concentration 10 uM, replicate 1
[8] = 24 h, 10 µM, compound concentration 10 uM, replicate 2
[9] = 48 h, 1 µM, compound concentration 1 uM, replicate 1
[10] = 48 h, 1 µM, compound concentration 1 uM, replicate 2
[11] = 48 h, 10 µM, compound concentration 10 uM, replicate 1
[12] = 48 h, 10 µM, compound concentration 10 uM, replicate 2

CN1CCN(c2ccc(Nc3c4ccccc4nc4ccccc34)cc2)CC1.Cl.Cl.O
Population Apoptotic (%) [1]: 100%
Population Fragmented Nuclei (%) [1]: 25%
Population Healthy Nuclei (%) [1]: 65%
Population Hoechst High Intensity Objects (%) [1]: 0%
Population Membrane Permeable-Phenotype (%) [1]: 19%
Population Mitochondria Different-Phenotype (%) [1]: 7%
Population Mitotic Cells (%) [1]: 0%
Population Normal (%) [1]: 99%
Population Pyknosed Nuclei (%) [1]: 8%
Population Tubulin-Different-Phenotype (%) [1]: 17%
Total Cell Count [1]: 193
Population Apoptotic (%) [2]: 87%
Population Fragmented Nuclei (%) [2]: 23%
Population Healthy Nuclei (%) [2]: 69%
Population Membrane Permeable-Phenotype (%) [2]: 14%
Population Mitochondria Different-Phenotype (%) [2]: 13%
Population Mitotic Cells (%) [2]: 12%
Population Normal (%) [2]: 100%
Population Pyknosed Nuclei (%) [2]: 7%
Population Tubulin-Different-Phenotype (%) [2]: 13%
Total Cell Count [2]: 107
Population Apoptotic (%) [3]: 93%
Population Fragmented Nuclei (%) [3]: 54%
Population Healthy Nuclei (%) [3]: 38%
Population Hoechst High Intensity Objects (%) [3]: 0%
Population Membrane Permeable-Phenotype (%) [3]: 65%
Population Mitochondria Different-Phenotype (%) [3]: 95%
Population Mitotic Cells (%) [3]: 6%
Population Normal (%) [3]: 99%
Population Pyknosed Nuclei (%) [3]: 7%
Population Tubulin-Different-Phenotype (%) [3]: 82%
Total Cell Count [3]: 213
Population Apoptotic (%) [4]: 100%
Population Fragmented Nuclei (%) [4]: 62%
Population Healthy Nuclei (%) [4]: 31%
Population Hoechst High Intensity Objects (%) [4]: 2%
Population Membrane Permeable-Phenotype (%) [4]: 70%
Population Mitochondria Different-Phenotype (%) [4]: 100%
Population Mitotic Cells (%) [4]: 0%
Population Normal (%) [4]: 97%
Population Pyknosed Nuclei (%) [4]: 6%
Population Tubulin-Different-Phenotype (%) [4]: 85%
Total Cell Count [4]: 132
Population Apoptotic (%) [5]: 92%
Population Fragmented Nuclei (%) [5]: 28%
Population Healthy Nuclei (%) [5]: 64%
Population Hoechst High Intensity Objects (%) [5]: 1%
Population Membrane Permeable-Phenotype (%) [5]: 10%
Population Mitochondria Different-Phenotype (%) [5]: 6%
Population Mitotic Cells (%) [5]: 7%
Population Normal (%) [5]: 98%
Population Pyknosed Nuclei (%) [5]: 6%
Population Tubulin-Different-Phenotype (%) [5]: 7%
Total Cell Count [5]: 200
Population Apoptotic (%) [6]: 100%
Population Fragmented Nuclei (%) [6]: 29%
Population Healthy Nuclei (%) [6]: 60%
Population Hoechst High Intensity Objects (%) [6]: 4%
Population Membrane Permeable-Phenotype (%) [6]: 5%
Population Mitochondria Different-Phenotype (%) [6]: 12%
Population Mitotic Cells (%) [6]: 0%
Population Normal (%) [6]: 95%
Population Pyknosed Nuclei (%) [6]: 10%
Population Tubulin-Different-Phenotype (%) [6]: 6%
Total Cell Count [6]: 124
Population Apoptotic (%) [7]: 100%
Population Fragmented Nuclei (%) [7]: 46%
Population Healthy Nuclei (%) [7]: 42%
Population Hoechst High Intensity Objects (%) [7]: 4%
Population Membrane Permeable-Phenotype (%) [7]: 85%
Population Mitochondria Different-Phenotype (%) [7]: 96%
Population Mitotic Cells (%) [7]: 0%
Population Normal (%) [7]: 95%
Population Pyknosed Nuclei (%) [7]: 11%
Population Tubulin-Different-Phenotype (%) [7]: 90%
Total Cell Count [7]: 205
Population Apoptotic (%) [8]: 90%
Population Fragmented Nuclei (%) [8]: 69%
Population Healthy Nuclei (%) [8]: 23%
Population Hoechst High Intensity Objects (%) [8]: 10%
Population Membrane Permeable-Phenotype (%) [8]: 96%
Population Mitochondria Different-Phenotype (%) [8]: 100%
Population Mitotic Cells (%) [8]: 10%
Population Normal (%) [8]: 89%
Population Pyknosed Nuclei (%) [8]: 7%
Population Tubulin-Different-Phenotype (%) [8]: 100%
Total Cell Count [8]: 148
Population Apoptotic (%) [9]: 87%
Population Fragmented Nuclei (%) [9]: 36%
Population Healthy Nuclei (%) [9]: 52%
Population Hoechst High Intensity Objects (%) [9]: 4%
Population Membrane Permeable-Phenotype (%) [9]: 6%
Population Mitochondria Different-Phenotype (%) [9]: 4%
Population Mitotic Cells (%) [9]: 12%
Population Normal (%) [9]: 95%
Population Pyknosed Nuclei (%) [9]: 10%
Population Tubulin-Different-Phenotype (%) [9]: 3%
Total Cell Count [9]: 231
Population Apoptotic (%) [10]: 100%
Population Fragmented Nuclei (%) [10]: 40%
Population Healthy Nuclei (%) [10]: 47%
Population Hoechst High Intensity Objects (%) [10]: 5%
Population Membrane Permeable-Phenotype (%) [10]: 19%
Population Mitochondria Different-Phenotype (%) [10]: 7%
Population Mitotic Cells (%) [10]: 0%
Population Normal (%) [10]: 94%
Population Pyknosed Nuclei (%) [10]: 12%
Population Tubulin-Different-Phenotype (%) [10]: 9%
Total Cell Count [10]: 147
Population Apoptotic (%) [11]: 96%
Population Fragmented Nuclei (%) [11]: 53%
Population Healthy Nuclei (%) [11]: 30%
Population Hoechst High Intensity Objects (%) [11]: 18%
Population Membrane Permeable-Phenotype (%) [11]: 91%
Population Mitochondria Different-Phenotype (%) [11]: 90%
Population Mitotic Cells (%) [11]: 3%
Population Normal (%) [11]: 81%
Population Pyknosed Nuclei (%) [11]: 15%
Population Tubulin-Different-Phenotype (%) [11]: 93%
Total Cell Count [11]: 243
Population Apoptotic (%) [12]: 100%
Population Fragmented Nuclei (%) [12]: 76%
Population Healthy Nuclei (%) [12]: 19%
Population Hoechst High Intensity Objects (%) [12]: 15%
Population Membrane Permeable-Phenotype (%) [12]: 100%
Population Mitochondria Different-Phenotype (%) [12]: 96%
Population Mitotic Cells (%) [12]: 0%
Population Normal (%) [12]: 84%
Population Pyknosed Nuclei (%) [12]: 4%
Population Tubulin-Different-Phenotype (%) [12]: 100%
Total Cell Count [12]: 173
